Key:
[1] = organism: Rattus norvegicus; assay: Influence (2 uM) on transacetylase catalyzed time dependent activation of NADPH cytochrome C reductase at pre-incubation time being 10 mins; assay type: functional
Procedure, shortened: (§1)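 Rat liver microsomes were preincubated at 37 °C with test compound (in DMSO) in 0.05 M phosphate buffer, pH 7.7. Aliquots were taken at 5, 10, 20 and 30 min into a cuvette with EDTA, cytochrome C and NADPH. NADPH–cytochrome C reductase activity was followed at 550 nm. Values are means of four observations.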

[2] = organism: Rattus norvegicus; assay: Effect of compound on AFB1-induced micronuclei formation in rat bone marrow cells (Activity: Micronucleated cells/1000 cells); assay type: functional
[3] = The compound was evaluated for in Vitro binding of AFB1 to DNA in rat liver microsomes; Pre-incubation time being 20 mins; details: Microsome
[4] = The compound was evaluated for in Vitro binding of AFB1 to DNA in rat liver microsomes; Pre-incubation time being 30 mins; details: Microsome
[5] = organism: Rattus norvegicus; assay: Effect of compound on AFB1-induced micronuclei formation in rat bone marrow cells in the presence of AFB1 (Activity: Micronucleated cells/1000 cells); assay type: functional
[6] = organism: Rattus norvegicus; assay: Influence (2 uM) on transacetylase catalyzed time dependent activation of NADPH cytochrome C reductase at pre-incubation time being 5 mins; assay type: functional; procedure, shortened: as §1
[7] = organism: Rattus norvegicus; assay: Influence (2 uM) on transacetylase catalyzed time dependent activation of NADPH cytochrome C reductase at pre-incubation time being 30 mins; assay type: functional; procedure, shortened: as §1
[8] = The compound was evaluated for in Vitro binding of AFB1 to DNA in rat liver microsomes; Pre-incubation time being 10 mins; details: Microsome
[9] = organism: Rattus norvegicus; assay: Influence (2 uM) on transacetylase catalyzed time dependent activation of NADPH cytochrome C reductase at pre-incubation time being 20 mins; assay type: functional; procedure, shortened: as §1
[10] = organism: Rattus norvegicus; assay: Influence (5 uM) on transacetylase catalyzed time dependent activation of NADPH cytochrome C reductase at pre-incubation time being 10 mins; assay type: functional; procedure, shortened: as §1
[11] = organism: Rattus norvegicus; assay: Influence (5 uM) on transacetylase catalyzed time dependent activation of NADPH cytochrome C reductase at pre-incubation time being 5 mins; assay type: functional; procedure, shortened: as §1
[12] = organism: Rattus norvegicus; assay: Influence (5 uM) on transacetylase catalyzed time dependent activation of NADPH cytochrome C reductase at pre-incubation time being 30 mins; assay type: functional; procedure, shortened: as §1
[13] = organism: Rattus norvegicus; assay: Influence (5 uM) on transacetylase catalyzed time dependent activation of NADPH cytochrome C reductase at pre-incubation time being 20 mins; assay type: functional; procedure, shortened: as §1

Compound | Activation [1] | Activity [2] | inhibition [3] | inhibition [4] | Activity [5] | Activation [6] | Activation [7] | inhibition [8] | Activation [9] | Activation [10] | Activation [11] | Activation [12] | Activation [13]
CC(=O)Oc1ccc2c(C)cc(=O)oc2c1OC(C)=O | 18.9% | 2.25 | 37.5% | 56.8% | 3.75 | 10.2% | 57.6% | 19% | 39.9% | – | – | – | –
O=c1c(O)c(-c2ccc(O)c(O)c2)oc2cc(O)cc(O)c12 [QUERCETIN] | – | 2 | 5.2% | 6.2% | 6 | – | – | 5.7% | – | 3.3% | 3.7% | 5.7% | 5.4%
CC(=O)Oc1cc(OC(C)=O)c2c(=O)c(OC(C)=O)c(-c3ccc(OC(C)=O)c(OC(C)=O)c3)oc2c1 | – | 2.25 | 12.8% | 18% | 4.75 | – | – | 6.7% | – | 13.3% | 7.1% | 37% | 25%
Cc1cc(=O)oc2c(O)c(O)ccc12 [4-METHYLDAPHNETIN] | – | – | 8.2% | 8.9% | – | – | – | 8.5% | – | 2.5% | 2.8% | 3.5% | 3.1%

— ChEMBL document CHEMBL1135327, “Comparison of the prevention of aflatoxin b(1)-induced genotoxicity by quercetin and quercetin pentaacetate” (2002)
